Experimental data reported in publication PMC9891086 (RSC Advances, 2023).

What was measured:
COX-2 = molecular target: T1, COX-2 (Homo sapiens, UniProt P35354); assay: biochemical
T1 sequence (P35354 18-604): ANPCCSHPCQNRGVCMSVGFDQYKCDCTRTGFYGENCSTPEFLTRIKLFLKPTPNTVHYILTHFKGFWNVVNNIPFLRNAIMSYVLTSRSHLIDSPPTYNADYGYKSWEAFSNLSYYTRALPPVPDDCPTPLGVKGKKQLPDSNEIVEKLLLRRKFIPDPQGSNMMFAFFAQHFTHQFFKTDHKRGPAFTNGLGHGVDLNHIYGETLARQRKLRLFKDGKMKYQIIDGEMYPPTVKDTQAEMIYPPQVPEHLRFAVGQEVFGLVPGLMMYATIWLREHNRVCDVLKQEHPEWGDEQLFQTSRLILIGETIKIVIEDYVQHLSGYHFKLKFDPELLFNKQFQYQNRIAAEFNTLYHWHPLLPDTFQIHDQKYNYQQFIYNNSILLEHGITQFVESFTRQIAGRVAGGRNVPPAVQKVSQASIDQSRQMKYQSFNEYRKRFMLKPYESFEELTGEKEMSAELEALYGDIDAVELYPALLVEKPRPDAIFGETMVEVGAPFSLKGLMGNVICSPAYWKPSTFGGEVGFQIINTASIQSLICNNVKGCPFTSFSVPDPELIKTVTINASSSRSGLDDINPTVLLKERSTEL

HepG2 cells = assay: MTT cytotoxic activity assay against HepG2 cells; assay type: cell-based; conditions: Homo sapiens, HepG2, 48 h, read-out: IC50 inhibitory effect on HepG2 cells
In short: (§1)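 Cells seeded at 5 × 10^3 per well and grown 24 h, then exposed to a range of test compound concentrations for 48 h. Vehicle control was 0.1% DMSO and the positive control was adriamycin (10 μM). MTT was added from a 5 mg mL−1 stock for 4 h, and formazan was dissolved in DMSO. Viability was read at 490 nm, in three replicates per treatment.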

Caco-2 cells = assay: MTT cytotoxic activity assay against Caco-2 cells; assay type: cell-based; conditions: Homo sapiens, Caco-2, 48 h, read-out: IC50 inhibitory effect on Caco-2 cells
In short: as §1

Row | SMILES | IC50 (COX-2) | IC50 (HepG2 cells) | IC50 (Caco-2 cells)
1 | CCCCCCCCC/C=C\CCCCCCCCC(=O)O [Compound 1, cis-10-eicosaenoic acid] | 10.8 ± 0.3 µM | 25 ± 1.08 µM | –
2 | CC[C@H](CC[C@@H](C)[C@H]1CC[C@H]2[C@@H]3CC(=O)C4=CC(=O)CC[C@]4(C)[C@H]3CC[C@]12C)C(C)C [Compound 3, stigmast-4-en-3,6-dione] | 67.9 ± 6.21 µM | – | –
3 | c1cncc([C@@H]2CCCCN2)c1 [Compound 15, anabasine] | 150 ± 11 µM | – | –
4 | Oc1ccccc1CN1CCCC[C@H]1c1cccnc1 [Compound 16, (2S)-N-hydroxybenzylanabasine] | 24.2 ± 1.2 µM | – | –

More lines, main results first:

Row | IC50 (COX-2) | SMILES | IC50 (HepG2 cells) | IC50 (Caco-2 cells)
5 | 123 ± 10.5 µM | COc1cc(O)c(C(C)=O)c(OC)c1 [Compound 5, xanthoxylin] | 8.21 ± 1.12 µM | –
6 | 19.3 ± 3.58 µM | N[C@H]1CCC=C[C@H]1C(=O)O [Compound 14, (1R,6S)-6-aminocyclohex-2-ene-1-carboxylic acid] | – | –
7 | 146 ± 11 µM | O=c1cc[nH]c(=O)[nH]1 [Compound 21, uracil] | 78.5 ± 4.41 µM | 86 ± 2.96 µM
8 | 149 ± 10 µM | O=C1N[C@@H](O)C(O)=C1O [Compound 23, (S)-3,4,5-trihydroxy-1H-pyrrol-2 (5H)-one] | – | –
9 | 162 ± 10 µM | OCc1ccccc1O[C@@H]1O[C@H](CO)[C@@H](O)[C@H](O)[C@H]1O [Compound 25, salicin] | – | –
